Screening data from PubChem BioAssay.
The list is not random: actives were taken first. Their share in the collection is about 9.3%.
PostGolgi ctrl: growth inhibition of yeast control strain, primary screen, counter-screen for post-Golgi transport modulator project. hit rate 5% among 98,000. efflux-deficient yeast background strain, growth absorbance A615, 16 h. AID 738, 2007. inhibition, % at 10 µM
D1 allo mod: D1 CRE-luciferase signal change, two-sided – cell-based, HEK293 D1, dopamine EC30, D1 allosteric modulator project, primary screen; D(1A) dopamine receptor (Homo sapiens), P21728; dopamine EC30 potentiation; actives deviate in either direction; B-score at 10 µM; hit rate 5.9% among 58,000; AID 641, 2007;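 active = luminescence count or its row- and column-corrected plate score outside the 99.7% band of the plate's sample wells, on either side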
Target sequence (P21728 whole entry, looked up): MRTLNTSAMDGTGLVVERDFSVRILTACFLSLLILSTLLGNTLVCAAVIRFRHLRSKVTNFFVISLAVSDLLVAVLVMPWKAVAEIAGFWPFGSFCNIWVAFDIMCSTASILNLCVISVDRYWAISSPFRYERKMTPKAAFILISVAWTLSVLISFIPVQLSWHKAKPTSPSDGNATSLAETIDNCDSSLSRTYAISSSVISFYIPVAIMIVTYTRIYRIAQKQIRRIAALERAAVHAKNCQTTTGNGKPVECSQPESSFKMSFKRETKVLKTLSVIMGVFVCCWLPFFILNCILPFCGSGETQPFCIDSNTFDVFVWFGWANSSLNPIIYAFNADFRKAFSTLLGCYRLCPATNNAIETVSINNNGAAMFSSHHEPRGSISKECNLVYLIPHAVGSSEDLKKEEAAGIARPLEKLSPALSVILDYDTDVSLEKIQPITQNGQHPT
Ecoli tolC: growth inhibitors of E. coli tolC mutant, primary screen, strain BW25113 ΔtolC::kan, 384-well; OD615; hit rate 2.2% among 65,000; growth inhibition, % at 10 µM (by protocol);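 active = growth inhibition at or above a cutoff equal to the mean over every tested compound plus 3 SD, cut at about 60% in these data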;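 also: growth measured after 20 h incubation at 37 °C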
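Material: E. coli BW25113 ΔtolC::kan, tolC deletion mutant strain. Measure: percent growth inhibition. Schedule: 37 °C, 20 h exposure. Doses: single-point testing at 10 µM. Signal: A615 absorbance measurement. Buffer or medium: kanamycin-containing LB broth (50 µg/mL).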
Ecoli WT expand: growth inhibitors of wild-type E. coli, primary screen, strain BW25113, expanded library, OD600; OD600 absorbance; growth inhibition, % at 100 µM; hit rate 0.15% among 98,000;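 active = growth inhibition above about 50% at one test dose, limit read from the data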;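 also: growth measured after 20 h incubation at 37 °C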
PostGolgi yeast: phenotypic screen on post-Golgi transport, primary screen. inhibition, % at 10 µM. AID 739, 2007. hit rate 0.9% among 98,000. post-Golgi transport phenotypic cell assay;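 also: yeast cells grown in 1536-well plates; yeast grown about 18 h at 30C before absorbance read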
hDAT+cocaine: changed hDAT dopamine uptake under cocaine IC80, either direction, primary screen, cocaine antagonist project, cell-based, LLC-PK1 hDAT, [14C]-dopamine uptake, MLSMR; hit rate 1.3% among 110,000; B-score at 10 µM; Sodium-dependent dopamine transporter (Homo sapiens), Q01959; AID 449768, 2010; LLC-PK1 hDAT cells, [14C]-dopamine uptake with cocaine IC80; actives deviate in either direction;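 active = Z score or B-score, a plate-position-corrected score, falls beyond the plate's 99.7% confidence bounds, in either direction; inactive = both scores lie inside the 99.7% bounds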;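 also: scored against the spread of the other compound wells on the same plate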
Starred values were filed as active, the others as inactive; . = no result given. Rule as the data show it, unless noted: active = inhibition above about 30%; inactive = the rest.

SMILES	PostGolgi ctrl	D1 allo mod	Ecoli tolC	Ecoli WT expand	PostGolgi yeast	hDAT+cocaine
CCOC(=O)N1CCN(CC(=O)Nc2c(C(=O)OC)[nH]c3ccc(Cl)cc23)CC1	13	1.7	86*	0	6	.
Cc1cccc(C(=O)N/N=C/c2ccc(OCC(=O)N3CCCCC3)cc2)c1	10	.	.	3	7	2.2*
COc1cc2c(cc1NC(=O)CSc1nnc(COc3ccc(Cl)cc3)n1C)oc1ccccc12	35*	.	.	-12	2	0.66
Cn1c(NC(=O)c2ccc(Br)o2)cc(=O)n(C)c1=O	0	-0.19	-18	10	10	-2.4
O=C1c2cnc3nc(SCc4cccc(Cl)c4)nn3c2CC2c3ccccc3CCN12 (configuration not stated)	42*	.	.	-15	16	0.12
Cc1ccc(S(=O)(=O)Cn2nnnc2C(CC(C)C)N2CCN(c3ccccc3)CC2)cc1 (configuration not stated)	.	.	.	.	.	1
CCCC(=O)Nc1ccc(Cl)c(NC(=O)c2cccnc2Cl)c1	3	.	.	4	45*	0.0074
CCc1ccc(N=c2c([N+](=O)[O-])nn(-c3ccccc3)n2O)cc1	34*	.	.	15	7	0.9
Cn1c(=O)n(Cc2ccccc2)c(=O)c2c1nc(NCC1CCCO1)n2Cc1ccccc1 (configuration not stated)	24	0.95	7	-4	2	-0.21
CCN=C1SC(CC(=O)NC2CCCCC2)C(=O)N1CC (configuration not stated)	-1	0.049	-6	1	11	-1.1
CCC(C)Nc1c2c(nc3c(-c4ccccc4)c(C)nn13)CCC2 (configuration not stated)	39*	.	.	0	-5	0.38
Cc1onc(-c2ccccc2Cl)c1C(=O)N1CCN(c2ccccc2)CC1	39*	-2.4*	11	5	0	-1.4
O=C(NC1CCCCC1)c1nn2c(C(F)(F)F)cc(-c3ccco3)nc2c1Br	13	0.83	-22	1	-5	0.17
Cc1cccc(/C=C2/S/C(=N/N=C3\CC4CCC3(C)C4(C)C)NC2=O)c1 (configuration not stated)	8	.	.	-7	1	-0.85
C=CCSc1nnc(NC(=O)CSc2nc3ccccc3o2)s1	3	-0.35	40	0	7	.
COCCn1c(C)cc(C(=O)COC(=O)c2n[nH]c3ccccc23)c1C	16	-8.4*	27	6	-4	1.4
CC1(C)CC(=O)c2cc(OCC(=O)NCCCN3CCN(c4ccc(F)cc4)CC3)ccc2O1	9	-4.2*	10	5	4	0.15
O=C(NCC1COc2ccccc2O1)c1ccc(Cl)cc1 (configuration not stated)	25	.	23	4	58*	-0.024
Cc1ccc(-c2[nH]nc(N)c2N=Nc2cccc(Cl)c2C)cc1	45*	.	.	-16	15	0.0029
CCCC(=O)Nc1ccc(-c2nc3cc(C)c(C)cc3o2)cc1	8	-2.4*	-3	2	-3	-0.29
Clc1ccc2[nH]c3c(c2c1)CCc1cn[nH]c1-3	57*	-0.085	100*	78*	74*	1.1
COc1ccc(N2C(=O)CSC2c2cccc(F)c2)c(OC)c1 (configuration not stated)	16	0.33	6	2	1	-0.038
CC1CCN(C(=O)CSc2ccc(-c3ccc(F)cc3)nn2)CC1	8	-0.62	4	3	4	.
COc1ccc2c(c1)c(=O)oc1cc(OCC(=O)N3CCC(C)CC3)ccc12	9	0.46	1	-1	1	-0.26
Cc1ccc(Cl)cc1NC(=O)CSC(N)=O	9	.	.	-6	-4	0.21
SMILES	PostGolgi ctrl	D1 allo mod	Ecoli tolC	Ecoli WT expand	PostGolgi yeast	hDAT+cocaine
O=[N+]([O-])c1nn(-c2ccc3c(c2)OCCO3)n(O)c1=NCc1ccccc1Cl	44*	.	.	-9	0	14*
CC(=O)NS(=O)(=O)c1ccc(NC(=O)c2ccc(Br)o2)cc1	-3	.	.	-5	-7	-8.4*
Cc1ccc2cc3cc(C(=O)NCCC(C)C)oc3nc2c1	1	-1.3	-9	-3	-6	0.06
NC(=O)C(c1ccc(Cl)cc1Cl)c1ncc(C(F)(F)F)cc1Cl (configuration not stated)	9	.	.	10	19	0.57
Cn1cccc1/C=N/n1c(-c2ccccc2)n[nH]c1=S	8	.	.	-10	3	-0.34
Cc1cc(C)nc(NC(=O)CSc2nc3ccccc3o2)n1	3	.	.	3	-1	1.1
Cc1cc(O)c(/C=N/Nc2cccc(Cl)c2)c(=O)o1	7	.	.	16	15	-0.23
Cc1cc(C)nc(SCCn2c(N(C)Cc3ccccc3)nc3c2c(=O)n(C)c(=O)n3C)n1	34*	.	.	3	13	0.67
O=Nc1c(O)n(Cc2ccc(Cl)c(Cl)c2)c2ccccc12	59*	.	.	10	22	-0.091
COc1ccc(C(=O)/C=C/c2ccccc2C(F)(F)F)cc1	15	.	.	-1	4	-1.6
CCOc1ccccc1N(CC(=O)Nc1ccc2c(c1)OCCO2)S(C)(=O)=O	34*	0.082	-1	4	3	1.2
Cc1nc2nc(C)c(CCC(=O)O)c(C)n2n1	2	.	.	1	15	1.5
Cc1ccc(C)c(C(C)NC(=O)C2C3CCC(O3)C2C(=O)O)c1 (configuration not stated)	-3	0.26	-13	1	3	0.0033
COC(=O)Nc1ccc(S(=O)(=O)Nc2ccc(O)cc2)cc1	5	.	.	11	1	-0.025
CC(=O)CC(=O)Nc1cccc2c1CCCC2	4	-0.0065	-1	9	3	0.51
Cc1cc(Nc2ccccc2)n(-c2nc3ccccc3[nH]2)n1	41*	0.32	95*	-10	3	0.6
Brc1ccc(-c2nc(-c3ccccc3)no2)o1	0	-0.068	98*	7	3	-0.23
Fc1ccc(-n2c(Cc3ccccc3)nnc2SCc2nc(-c3cccs3)no2)cc1	33*	-0.84	70*	-20	-1	2.2
CCOC(=O)c1c(C)c(C(=O)Nc2ccc3c(c2)OCO3)c(C)n1C	2	.	-3	2	6	0.11
COc1ccc(S(=O)(=O)n2cnc3cc(C)c(C)cc32)cc1C	14	-0.28	77*	-1	1	-0.082
CCN1C(=O)N[C@@H](c2ccco2)C(C(=O)OC)=C1C	.	.	.	.	.	0.34
COc1ccccc1C1C(C#N)=C(N)N(c2cccnc2)C2=C1C(=O)CC(C)(C)C2 (configuration not stated)	-2	.	.	-6	-1	0.2
COC(=O)C1=C[C@@H](C(=O)OC)[C@@H]2C3=C(C(=O)C2(C)C)[C@H](c2ccccc2)[C@@H]2C(=O)N(C)C(=O)[C@@H]2[C@@H]3C1	.	.	.	.	.	-0.73
CC1CCCC(C)N1C(=O)CSc1nnnn1Cc1ccccc1 (configuration not stated)	15	6.1*	11	-2	4	1
O=C(Nc1nc2c(s1)CCCC2)C1COc2ccccc2O1 (configuration not stated)	0	-6.9*	31	5	23	0.02
